ChEMBL document CHEMBL3244256 (J Med Chem, 1979)

Columns and labels:
[1] = Toxicity ip dosed whole-body gamma-irradiated mouse compound administered 30 mins prior irradiation; type: organism-based; settings: in vivo
Mus musculus [2] = experiment: Antiradiation activity in ip dosed whole-body gamma-irradiated mouse assessed as mouse survival compound administered 30 mins prior irradiation measured after 30 days relative to control; type: functional
Procedure, shortened: (§1)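 Mice were dosed ip or po with compound in water, or in physiological saline containing 0.3% methylcellulose and 0.1% Tween 80, usually at pH 5–7. Dosing came 15, 30 or 60 min before whole-body ¹³⁷Cs γ irradiation (141.5 rd/min; 849 rd for most compounds). The dose reported is the lowest giving the highest survival rate. Read-out was % survival at 30 days.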

Mus musculus [3] = experiment: Antiradiation activity in ip dosed whole-body gamma-irradiated mouse assessed as increase in mouse survival rate compound administered 30 mins prior irradiation; type: functional; settings: light or radiation study, read-out: MED; procedure, shortened: as §1
Mus musculus [4] = experiment: Antiradiation activity in ip dosed whole-body gamma-irradiated mouse assessed as increase in mouse survival rate compound administered 15 mins prior irradiation; type: functional; settings: light or radiation study; procedure, shortened: as §1
Mus musculus [5] = experiment: Antiradiation activity in po dosed whole-body gamma-irradiated mouse assessed as mouse survival compound administered 30 mins prior irradiation measured after 30 days relative to control; type: functional; procedure, shortened: as §1
Mus musculus [6] = experiment: Antiradiation activity in po dosed whole-body gamma-irradiated mouse assessed as increase in mouse survival rate compound administered 30 mins prior irradiation; type: functional; settings: light or radiation study, read-out: MED; procedure, shortened: as §1
Mus musculus [7] = experiment: Protective index, ratio of LD50 for mouse to ED50 for antiradiation activity in ip dosed whole-body gamma-irradiated mouse
Procedure, shortened: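 After ip dosing and whole-body ¹³⁷Cs γ irradiation (141.5 rd/min), ED50 (dose for 50% survival) was estimated from log dose-probit survival plots. Protective index was approximated as approx LD50 (mg/kg) × 1.5 / ED50 (mg/kg).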

Mus musculus [8] = experiment: Antiradiation activity in ip dosed whole-body gamma-irradiated mouse assessed as mouse survival compound administered 15 mins prior irradiation measured after 30 days relative to control; type: functional; procedure, shortened: as §1
[9] = Toxicity ip dosed whole-body gamma-irradiated mouse compound administered 15 mins prior irradiation; type: organism-based; settings: in vivo
[10] = Toxicity po dosed whole-body gamma-irradiated mouse compound administered 30 mins prior irradiation; type: organism-based; settings: in vivo

Compound	LD50 at 0.5 h [1]	Survival (Mus musculus [2])	minimal effective dose (Mus musculus [3])	ED50 (Mus musculus [4])	minimal effective dose (Mus musculus [4]; read-out: MED)	Survival (Mus musculus [5])	minimal effective dose (Mus musculus [6])	PI (Mus musculus [7])	Survival (Mus musculus [8])	LD50 at 0.25 h [9]	LD50 at 0.5 h [10]
Br.NCC(N)CS (stereo unspecified)	800 mg/kg	20%	200 mg/kg	–	–	–	–	–	–	–	–
Cl.NCCCC[C@H](N)CS	–	–	–	10 mg/kg	25 mg/kg	50%	75 mg/kg	13	80%	88 mg/kg	450 mg/kg
